Consider 14 molecules from ChEMBL document CHEMBL1155534, “Tetracyclic sulfones as potent gamma-secretase inhibitors: synthesis and structure-activity relationship studies” (Bioorg Med Chem Lett, 2010).

A short description of data set [1]: Inhibition of gamma secretase.
A short description of data set [2]: Inhibition of gamma-secretase-mediated cleavage of human APP expressed in HEK293 cells assessed as reduction in amyloid beta42 production. Format: cell-based.
Data set [3] can be described thus: Inhibition of gamma-secretase-mediated cleavage of human APP expressed in HEK293 cells assessed as reduction in amyloid beta40 production. Format: cell-based. The procedure, abridged:
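HEK293 cells expressing human APP carrying Swedish and London mutations, in fresh medium with inhibitor for 4 h. Aβ40 in conditioned medium measured by ECL; IC50 derived.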

For data set [4], the system named is Mus musculus. The data set is described as follows: Reduction in amyloid beta 40 level in non-transgenic mouse plasma at 10 mg/kg, po. Format: ADME, organism-based. The conditions noted are these: in vivo. On the set-up: dose 10 mg/kg, route oral; scale not given: the % may be the effect or the level left. The method in brief: (§1)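 Non-transgenic mice given 10 mg/kg orally; Aβ40 reduction expressed as percent relative to vehicle controls, mean values (n = 5).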

A short description of data set [5]: Clearance in human hepatocyte pre million cells. Type of data set: ADME, cell-based, Liver. As to conditions: hepatocytes.
The next data set has as its target hERG (KCNH2) (Homo sapiens, UniProt Q12809). Kind of data set: Inhibition of human ERG assessed as rubidium efflux at 5 ug/ml.
The subject of data set [6] is Mus musculus. The data set is described as follows: Reduction in amyloid beta 40 level in non-transgenic mouse brain at 10 mg/kg, po. Also noted: dose 10 mg/kg, route oral; scale not given: the % may be the effect or the level left. Format: ADME, organism-based. As to conditions: in vivo. The method in brief:
as §1

Data set [7] is described as follows: Plasma protein binding in human. Format: ADME, cell-free. The conditions noted are these: read-out: PPB (converted).

hERG (KCNH2), sequence (Q12809 whole entry): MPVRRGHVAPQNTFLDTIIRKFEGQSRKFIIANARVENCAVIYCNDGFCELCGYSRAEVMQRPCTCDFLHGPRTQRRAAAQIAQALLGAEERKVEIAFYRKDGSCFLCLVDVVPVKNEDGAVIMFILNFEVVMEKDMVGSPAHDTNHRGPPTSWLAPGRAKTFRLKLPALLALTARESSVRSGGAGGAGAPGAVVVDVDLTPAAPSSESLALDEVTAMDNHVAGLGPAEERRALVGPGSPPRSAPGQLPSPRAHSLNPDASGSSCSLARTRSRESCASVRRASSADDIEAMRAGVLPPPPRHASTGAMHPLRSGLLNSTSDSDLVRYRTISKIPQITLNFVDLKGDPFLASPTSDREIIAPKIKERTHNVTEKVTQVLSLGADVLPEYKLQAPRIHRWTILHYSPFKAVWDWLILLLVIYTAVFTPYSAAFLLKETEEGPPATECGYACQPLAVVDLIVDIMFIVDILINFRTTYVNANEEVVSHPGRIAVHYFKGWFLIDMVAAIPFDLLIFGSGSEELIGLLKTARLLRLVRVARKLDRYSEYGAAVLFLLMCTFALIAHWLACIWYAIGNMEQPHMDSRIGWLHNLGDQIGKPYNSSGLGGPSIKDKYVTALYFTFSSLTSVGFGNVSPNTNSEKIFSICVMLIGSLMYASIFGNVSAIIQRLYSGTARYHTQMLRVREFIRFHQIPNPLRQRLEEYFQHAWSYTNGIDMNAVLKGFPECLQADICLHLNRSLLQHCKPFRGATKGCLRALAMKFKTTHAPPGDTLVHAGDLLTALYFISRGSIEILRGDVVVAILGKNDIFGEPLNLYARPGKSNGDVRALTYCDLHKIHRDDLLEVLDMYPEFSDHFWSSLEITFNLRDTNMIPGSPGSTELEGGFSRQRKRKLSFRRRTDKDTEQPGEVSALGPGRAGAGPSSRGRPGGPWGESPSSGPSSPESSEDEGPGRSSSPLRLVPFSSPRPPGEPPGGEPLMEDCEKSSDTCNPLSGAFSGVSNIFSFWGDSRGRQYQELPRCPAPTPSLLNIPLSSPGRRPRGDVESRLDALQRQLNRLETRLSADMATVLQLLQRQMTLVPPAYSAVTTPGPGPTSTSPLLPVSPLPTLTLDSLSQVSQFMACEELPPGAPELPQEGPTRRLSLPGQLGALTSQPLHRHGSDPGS

`O=S1(=O)CC[C@@H]2[C@@H](CC[C@@]3(S(=O)(=O)c4ccc(C(F)(F)F)cc4)c4c(F)ccc(F)c4OC[C@@H]23)N1` gave an IC50 in data set [1] of 30 nM.
In the case of `CCCC1C[C@@H]2[C@@H](CC[C@@]3(S(=O)(=O)c4ccc(C(F)(F)F)cc4)c4c(F)ccc(F)c4OC[C@@H]23)NS1(=O)=O` (stereo not given in full), the IC50 is 1 nM in data set [2], 5.5 nM in data set [1] and 3 nM in data set [3].
On the same counts, the results for `C=CCC1C[C@@H]2[C@@H](CC[C@@]3(S(=O)(=O)c4ccc(C(F)(F)F)cc4)c4c(F)ccc(F)c4OC[C@@H]23)NS1(=O)=O` (stereo not given in full) are 2 nM, 7.7 nM and 7 nM.
For `COCC1C[C@@H]2[C@@H](CC[C@@]3(S(=O)(=O)c4ccc(C(F)(F)F)cc4)c4c(F)ccc(F)c4OC[C@@H]23)NS1(=O)=O` (stereo not given in full), the IC50 in data set [2] is 8 nM; in data set [1] it was 9 nM; in data set [3], 7.8 nM.
The molecule `C/C=C/CC1C[C@@H]2[C@@H](CC[C@@]3(S(=O)(=O)c4ccc(C(F)(F)F)cc4)c4c(F)ccc(F)c4OC[C@@H]23)NS1(=O)=O` (stereo not given in full) registered an IC50 in data set [1] of 14.6 nM.
Still for that read-out and setting: under `O=S1(=O)N[C@@H]2CC[C@@]3(S(=O)(=O)c4ccc(C(F)(F)F)cc4)c4c(F)ccc(F)c4OC[C@H]3[C@@H]2CC1C/C=C/c1ccccc1` (stereo not given in full) stands 60.9 nM.
Consider `O=C(O)CC1C[C@@H]2[C@@H](CC[C@@]3(S(=O)(=O)c4ccc(C(F)(F)F)cc4)c4c(F)ccc(F)c4OC[C@@H]23)NS1(=O)=O` (stereo not given in full), for which the IC50 was determined as 1200 nM in data set [2], 48.3 nM in data set [1] and 930 nM in data set [3].
For the molecule `NC(=O)CC1C[C@@H]2[C@@H](CC[C@@]3(S(=O)(=O)c4ccc(C(F)(F)F)cc4)c4c(F)ccc(F)c4OC[C@@H]23)NS1(=O)=O` (stereo not given in full), the IC50 in data set [2] is 4 nM.
Turning to `O=S1(=O)N[C@@H]2CC[C@@]3(S(=O)(=O)c4ccc(C(F)(F)F)cc4)c4c(F)ccc(F)c4OC[C@H]3[C@@H]2CC1CCCO` (stereo not given in full), the results for the IC50 in data set [2], in data set [1] and in data set [3] were 4.9 nM, 9.5 nM and 3.8 nM, respectively.
On the same counts, the results for `O=C(O)CCC1C[C@@H]2[C@@H](CC[C@@]3(S(=O)(=O)c4ccc(C(F)(F)F)cc4)c4c(F)ccc(F)c4OC[C@@H]23)NS1(=O)=O` (stereo not given in full) are 64 nM, 17 nM and 40.6 nM.
As for `O=S1(=O)N[C@@H]2CC[C@@]3(S(=O)(=O)c4ccc(C(F)(F)F)cc4)c4c(F)ccc(F)c4OC[C@H]3[C@@H]2CC1CCN1CCCC1` (stereo not given in full), in data set [1], half-maximal inhibition (IC50) required 45.5 nM.
Same read-out and setting: under `O=S1(=O)N[C@@H]2CC[C@@]3(S(=O)(=O)c4ccc(C(F)(F)F)cc4)c4c(F)ccc(F)c4OC[C@H]3[C@@H]2CC1CCN1CCOCC1` (stereo not given in full) stands 48.4 nM.
On to `C[C@@H]1C[C@@H]2[C@@H](CC[C@@]3(S(=O)(=O)c4ccc(C(F)(F)F)cc4)c4c(F)ccc(F)c4OC[C@@H]23)NS1(=O)=O`, for which the Activity in the data set with Mus musculus [4] came to 72%; with Mus musculus [6] it was 57%. This molecule gave a hepatocyte CLint in data set [5] of 0.4 µL/min/1e6 cells. The IC50 in data set [2] worked out at 0.5 nM; in data set [1] it was 1.6 nM; in data set [3], 1 nM. Moreover, the inhibition at 5 ug/ml on hERG (KCNH2) is 4%. Also, the fraction unbound in data set [7] was 0.027.
Turning to `CC[C@@H]1C[C@@H]2[C@@H](CC[C@@]3(S(=O)(=O)c4ccc(C(F)(F)F)cc4)c4c(F)ccc(F)c4OC[C@@H]23)NS1(=O)=O`, the figures for the Activity in the data set on Mus musculus [4] and with Mus musculus [6] were 84% and 42%, respectively. This molecule also gave a hepatocyte CLint in data set [5] of 0.3 µL/min/1e6 cells. Moreover, the IC50 is 2 nM in data set [2], 1.9 nM in data set [1] and 5 nM in data set [3]. For the same molecule, at hERG (KCNH2), the inhibition at 5 ug/ml amounted to 10%. The fraction unbound in data set [7] was 0.019.

Usually IC50 stands for the concentration needed to halve the response being measured. Usually hepatocyte CLint stands for a measure of how fast metabolising enzymes remove a compound, apart from limits set by blood flow. In general, inhibition refers to the drop in the measured response relative to a control, in per cent.
